PRMT1 inh = PRMT1 methyltransferase inhibitors, primary screen, biochemical, fluorescence polarization; Protein arginine N-methyltransferase 1 (Homo sapiens), Q99873; 1.3% of 370,000 active; recombinant PRMT1, activity-based probe fluorescence polarization; inhibition, % at 2.79 µM;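 active = inhibition above about 21% made by adding two undisclosed values, limit read from the data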
NS3 helicase inh = inhibitors of HCV NS3 helicase, primary screen, biochemical, Cy5 molecular beacon fluorescence | 0.56% of 290,000 active | NS3 helicase DNA unwinding | AID 1800, 2009 | inhibition, % at 10.9 µM;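 active = inhibition above the mean of all tested compounds plus 3 SD, set per campaign, cut at about 35% in these data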;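 also: 0% = DMSO wells and 100% = thioflavine S control wells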
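System: NS3 helicase fragment of HCV / Schedule: 1 h at 25 °C / Control set: DMSO alone as 0% and 110 µM thioflavine S as 100% / Reagent: Cy5/quencher beacon DNA duplex and ATP to start / Technique: Cy5 fluorescence / Replication: singlicate / Evaluation: % inhibition of end-to-start signal ratio versus controls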
ABHD5 PLIN5 PPI = ABHD5-PLIN5 interaction inhibitors, primary screen, cell lysate, split luciferase complementation, luminescence | AID 602281, 2012 | inhibition, % at 4 µM | Perilipin-5 (Homo sapiens) + 1-acylglycerol-3-phosphate O-acyltransferase ABHD5 (Homo … | 0.78% of 360,000 active | Split G. princeps luciferase complementation, 4 h;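 active = inhibition above the mean inhibition across every tested compound plus 3 SD, cut at about 22% in these data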;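 also: 0% = DMSO only wells and the 100% control is not disclosed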
Target sequence (Q00G26 whole entry, looked up): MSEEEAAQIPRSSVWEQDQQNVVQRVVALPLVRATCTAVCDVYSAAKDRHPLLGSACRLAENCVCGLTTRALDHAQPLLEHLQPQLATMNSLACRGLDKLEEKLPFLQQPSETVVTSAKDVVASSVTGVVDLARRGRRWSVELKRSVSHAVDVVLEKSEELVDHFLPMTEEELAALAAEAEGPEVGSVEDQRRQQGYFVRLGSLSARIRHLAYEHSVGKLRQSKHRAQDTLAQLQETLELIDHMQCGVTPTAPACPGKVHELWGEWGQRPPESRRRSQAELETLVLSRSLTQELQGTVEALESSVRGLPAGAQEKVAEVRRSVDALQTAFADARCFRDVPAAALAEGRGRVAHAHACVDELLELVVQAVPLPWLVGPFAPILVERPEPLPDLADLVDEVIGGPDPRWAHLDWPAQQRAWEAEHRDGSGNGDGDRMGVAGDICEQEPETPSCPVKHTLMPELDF
Target sequence (Q8WTS1 whole entry, looked up): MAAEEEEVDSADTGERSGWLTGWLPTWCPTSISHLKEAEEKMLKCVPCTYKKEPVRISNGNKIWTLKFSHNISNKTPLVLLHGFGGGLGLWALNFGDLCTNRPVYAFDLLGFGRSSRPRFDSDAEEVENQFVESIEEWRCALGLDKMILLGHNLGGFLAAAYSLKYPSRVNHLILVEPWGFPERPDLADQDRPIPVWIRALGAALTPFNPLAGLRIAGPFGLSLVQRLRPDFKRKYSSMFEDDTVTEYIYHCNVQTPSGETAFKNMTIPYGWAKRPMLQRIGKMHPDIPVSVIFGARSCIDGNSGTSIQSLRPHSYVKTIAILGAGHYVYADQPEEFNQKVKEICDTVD
APOBEC3A inh = APOBEC3A ssDNA deaminase inhibitors, primary screen, selectivity assay for APOBEC3G inhibitor project, biochemical, FAM/TAMRA oligo cleavage fluorescence; DNA dC->dU-editing enzyme APOBEC-3A (Homo sapiens), P31941; recombinant A3A, FAM/TAMRA ssDNA deamination fluorescence; inhibition, % at 20 µM; 0.41% of 330,000 active; AID 493011, 2011;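 active = at least 40% inhibition at 20 µM here, with at most 30% in a related deaminase screen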;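 also: plate controls were A3A with DMSO for no effect and wells lacking A3A enzyme for full effect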
APOBEC3G inh = APOBEC3G DNA deaminase inhibitors, primary screen, biochemical, fluorescence, single-stranded DNA substrate, uHTS; recombinant A3G, ssDNA deamination FAM/TAMRA fluorescence; DNA dC->dU-editing enzyme APOBEC-3G (Homo sapiens), Q9HC16; inhibition, % at 20 µM; AID 493012, 2011; 0.28% of 330,000 active;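 active = inhibition of at least 40% at 20 µM, with no more than 30% in the related APOBEC3A deaminase screen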;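 also: plate controls were DMSO wells with A3G for no effect and wells lacking A3G enzyme for full effect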
core dimer inh = inhibitors of HCV core protein dimerization, primary screen, biochemical, TR-FRET, high-throughput; TR-FRET GST/Flag-core106 dimerization, 1536-well; inhibition, % at 5 µM; 0.33% of 300,000 active;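 active = inhibition above the mean of all tested compounds plus 3 SD, set per screening campaign, cut at about 45% in these data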
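System: GST-tagged and Flag-tagged HCV core protein residues 1-106 / Input: core106 proteins, GST 13.5 nM and Flag 17 nM / Buffer or medium: KF-containing HEPES buffer, pH 7.45, DTT, CHAPS, BSA / Probe or stimulus: Eu-anti-GST and XL665-anti-Flag labelled anti-tag antibodies / Schedule: 4 h, 22.5 °C incubation / Technique: TR-FRET 671 and 617 nm emission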
Numbers without * were called inactive; . = not tested or not shown. The list is not random: actives were taken first. Their share in the collection is about 2.9%.

SMILES | PRMT1 inh | NS3 helicase inh | ABHD5 PLIN5 PPI | APOBEC3A inh | APOBEC3G inh | core dimer inh
Cc1nc2n(n1)C(O)c1cc([N+](=O)[O-])ccc1S2 (stereo not drawn) | . | -4.8 | . | 44.5* | -9.7 | -2.9
CCCCOCCCNC(=O)C[C@@H]1C[C@]2(C(=O)OCC)CCC3=C2N(CCC3)C1=O | -2.0 | . | . | . | . | .
CCOc1cc(/C=N/Nc2ccccc2Cl)ccc1OCC(=O)O | -2.1 | 53.4* | -7.0 | . | . | -10.4
S=C1Cc2ccccc2N1 | 34.8* | 17.9 | 86.2* | . | . | .
C/C=C\C=C/C(=O)Nc1cccc(C2=NOC3(C2)C[C@@H](C(N)=O)N(C(=O)/C=C/CC)C3)c1 (stereo partly drawn) | . | . | 1.3 | -5.6 | 1.7 | 52.7*
O=C(c1ccccc1)c1c(-c2ccccc2)[nH]n(-c2ccccc2)c(=O)c1=O | -2.5 | . | 8.1 | -1.3 | 2.4 | 12.8
CC(=O)Nc1ccc(-n2c(C)ccc2-c2ccccc2)cc1 | 22.6* | -2.4 | 3.1 | -1.7 | 1.6 | 6.5
O=c1cc(CSc2nnnn2-c2ccccc2)nc2scc(-c3ccccc3)n12 | -1.3 | 10.1 | -1.9 | -0.4 | -1.3 | 60.0*
C[C@@H]1CN([C@@H](C)CO)C(=O)CCCn2nncc2CO[C@@H]1CN(C)C(=O)c1ccc(N2CCN(C)CC2)cc1 | 3.3 | . | 2.0 | . | . | .
O=C1c2nc3cc(-c4ccco4)[nH]n3c(=O)c2CN1C1CCCCC1 | 23.3* | 17.8 | 7.3 | 71.3 | 66.1 | 1.7
CC[C@]12c3[nH]c4ccc(OC)cc4c3CCN1C(=O)C(CC(=O)NC(C)(C)C)C[C@@H]2C(=O)N1CCN(C(=O)c2ccco2)CC1 (stereo partly drawn) | 0.1 | . | -3.0 | 4.2 | 7.1 | .
O=C(O)c1cc(-c2ccco2)nc2ccccc12 | 23.5* | 20.2 | 9.8 | 82.8 | 37.9 | -3.7
O=C(NCC1CCCO1)C1CCN(S(=O)(=O)c2ccc(Br)cc2)CC1 (stereo not drawn) | -1.0 | 15.0 | 1.5 | 1.8 | 5.7 | -19.9
CCOc1ccccc1-n1c(=S)sc2c(=O)n(-c3ccc(C)cc3)c(=S)[nH]c21 | 73.0* | 9.9 | -5.7 | -9.4 | -9.1 | 4.5
O=C(CSc1nc(=O)n2ccccc2n1)N1N=C(c2cccs2)CC1c1ccc(F)cc1 (stereo not drawn) | 4.3 | . | -13.7 | 0.9 | -3.8 | 9.3
Cc1ccc(S(=O)(=O)NCc2ccccc2)cc1C(=O)NCC(=O)Nc1c(C)cccc1C | 3.7 | . | -6.2 | . | . | .
NC(=O)c1ccc(SCC(=O)OCC(=O)N2CCN(C(=O)c3ccco3)CC2)c([N+](=O)[O-])c1 | 22.1* | . | 13.7 | 7.0 | -5.8 | 3.8
CN(C)c1ccc(/C=C2\Oc3ccc(C#Cc4cccc(N)c4)cc3C2=O)cc1 | . | . | 2.1 | -20.7 | -30.6 | .
O=C(COC(=O)C1CC2C=CC1C2)NCc1ccco1 (stereo not drawn) | 2.5 | 22.5 | 7.8 | 58.3 | 33.1 | 76.5*
CCOC(=O)c1c(C)[nH]c(C(=O)COC(=O)c2ccc([N+](=O)[O-])o2)c1C | 1.9 | . | 7.2 | -2.2 | -7.1 | .
CC1(C(=O)NS(=O)(=O)C2CC2)CCCN(C(=O)/C=C/c2ccccc2)C1 (stereo not drawn) | 0.6 | . | 8.9 | . | . | .
CCCCOc1ccc(-c2c(C(=O)Nc3ccccc3)c(C)[nH]c(=S)c2C#N)cc1 | 23.1* | 8.3 | -3.8 | 1.4 | -9.4 | 26.1
O=C(c1ccc2oc(CCc3ccccc3)nc2c1)N1CC[C@H](O)C1 | 1.9 | 6.1 | 4.1 | -0.4 | -7.0 | 8.8
O=C(CC1S/C(=N/N=C/c2ccco2)NC1=O)Nc1cccc(Cl)c1Cl (stereo not drawn) | 21.6* | -9.1 | 10.0 | -2.7 | -5.9 | 6.7
Cc1c(Cl)ccc2c1NC(=O)[C@]21[C@@H]2C(=O)N(Cc3ccccc3)C(=O)[C@@H]2[C@@H]2CCCN21 | 2.2 | -6.9 | -6.1 | -2.0 | 2.7 | 33.9
SMILES | PRMT1 inh | NS3 helicase inh | ABHD5 PLIN5 PPI | APOBEC3A inh | APOBEC3G inh | core dimer inh
O=C(O)/C=C\C(=O)Nc1ccccc1C(=O)N1CCN(c2ccc(Cl)cc2)CC1 | 23.9* | 1.7 | -0.1 | -1.1 | -1.1 | -1.4
CCOc1ccc(C2C3=C(CCCC3=O)Nc3ccc4ncccc4c32)cc1 (stereo not drawn) | -6.3 | -5.5 | 6.7 | 1.3 | -3.7 | 3.2
COc1cc2ccc(C(=O)O)cc2cc1OC | -0.9 | . | -7.6 | . | . | .
CC(C)N1CCN(c2ccncc2S(=O)(=O)N2CCN(C)CC2)CC1 | 0.1 | . | -3.9 | . | . | .
N#Cc1c(SCC(=O)Nc2cccc(C(F)(F)F)c2)sc2c(O)cc(=O)[nH]c12 | 21.3* | 6.4 | 2.4 | 12.6 | 9.7 | 24.6
CCC(C)[C@H]1CNC(=O)C(=O)N1CCc1cccc2ccccc12 (stereo partly drawn) | 9.0 | . | 3.6 | . | . | .
O=C(CNC(=O)c1ccc(Br)cc1)NCC(=O)OCC(=O)c1ccc([N+](=O)[O-])cc1 | 23.3* | 6.1 | -11.6 | -0.1 | 2.9 | -10.8
Cc1ccc(CNc2ccc([N+](=O)[O-])cc2C(N)=O)cc1 | 13.1 | . | -14.1 | -2.5 | 4.9 | 4.4
c1ccc2oc(C3=NNC(=NC4CC4)SC3)cc2c1 | 35.7* | -4.3 | -23.3 | 0.3 | -2.2 | 10.4
O=C(O)c1cc(-c2cc(C(=O)O)c3ccccc3n2)nc2ccccc12 | . | 9.1 | . | . | . | 4.0
CN(C)CCNc1ccc(Cl)cc1[N+](=O)[O-] | 2.6 | 3.6 | 0.2 | 5.2 | -0.4 | -1.8
O=C(CC(SCCO)c1ccc([N+](=O)[O-])cc1)c1ccco1 (stereo not drawn) | 12.2 | -3.6 | 22.9* | -0.9 | -1.8 | 1.7
O=C1CC(N2CCN(Cc3ccccc3)CC2)C(=O)N1c1ccc2c(c1)OCCO2 (stereo not drawn) | 2.5 | 6.3 | 4.3 | -7.8 | -5.6 | -5.4
Cc1ccc(-c2cc(C(=O)NN3CCOCC3)c3cc(Br)ccc3n2)o1 | 10.1 | 8.9 | 6.3 | 3.6 | -13.1 | 7.4
CCCN(CC1CCCO1)C(=O)c1cc(COc2ccc(F)cc2F)on1 (stereo not drawn) | 2.1 | 3.0 | 4.6 | 2.9 | 1.0 | -3.8
COc1ccc(C2=CSC(/N=C/c3ccc(F)cc3)=NN2)cc1 | 24.2* | 5.6 | -14.3 | -1.5 | 0.0 | 2.8
CC(C)(C)[C@@H]1CCC(=O)N(CC[C@H](Sc2ccccc2)c2ccccc2)CC1 | -2.3 | 28.1 | -1.2 | 1.8 | 8.0 | 1.1

High-throughput results deposited in PubChem by several laboratories.
